{"source": "ChEMBL document CHEMBL1129979", "about": "“Conformationally constrained deltorphin analogs with 2-aminotetralin-2-carboxylic acid in position 3” (J Med Chem, 1997)", "key": {"Mus musculus": {"organism": "Mus musculus", "assay": "The inhibitory concentration activity was measured on electrically induced contraction of the mouse vas deferens (MVD)", "format": "functional", "procedure,_shortened": "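Mouse vas deferens is mounted between platinum axial wire electrodes in Mg-free Krebs bicarbonate at 34 °C, gassed with 95% O2/5% CO2, under 0.5 g tension. After 15 min equilibration, it is stimulated transmurally at 0.1 Hz, 2 ms, 40 V (supramaximal). Dose-response curves are built by the single-dose method. IC50 is the concentration giving 50% reduction of contractions, from a Hill-equation least-squares fit of mean data.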"}, "Cavia porcellus": {"organism": "Cavia porcellus", "assay": "The inhibitory concentration activity was measured on guinea pig ileum (GPI)", "format": "functional", "procedure,_shortened": "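Guinea pig ileum myenteric plexus-longitudinal muscle strips are mounted between platinum axial wire electrodes in Krebs bicarbonate at 37 °C, gassed with 95% O2/5% CO2, under 1 g tension. Strips are stimulated transmurally at 0.1 Hz, 1 ms, 40 V (supramaximal) and equilibrated 60 min before peptides are added. Single-dose dose-response curves are fitted to the Hill equation by least squares on mean data. IC50 is the concentration giving 50% reduction of contractions.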"}, "[1]": {"biological_target": "T1, Delta-type opioid receptor (Rattus norvegicus, UniProt P33533)", "T1 sequence (P33533 whole entry)": "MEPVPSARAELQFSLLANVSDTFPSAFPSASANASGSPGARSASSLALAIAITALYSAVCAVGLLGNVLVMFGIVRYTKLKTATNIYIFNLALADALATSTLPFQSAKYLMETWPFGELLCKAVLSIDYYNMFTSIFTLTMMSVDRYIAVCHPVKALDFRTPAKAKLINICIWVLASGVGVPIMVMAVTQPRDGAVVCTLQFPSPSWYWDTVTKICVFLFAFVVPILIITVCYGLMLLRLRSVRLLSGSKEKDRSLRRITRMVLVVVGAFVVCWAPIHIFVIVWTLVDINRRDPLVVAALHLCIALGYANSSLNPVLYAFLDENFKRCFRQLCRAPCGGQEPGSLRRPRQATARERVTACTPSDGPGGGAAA", "assay": "The binding affinity was measured using [3H]naltrindole against Opioid receptor delta 1 of rat brain"}, "[2]": {"biological_target": "T1, Delta-type opioid receptor", "assay": "The binding affinity was measured using [3H]- TIPPsi against Opioid receptor delta 1"}, "Mu-type opioid receptor": {"biological_target": "Mu-type opioid receptor (Rattus norvegicus, UniProt P33535)", "sequence (P33535 whole entry)": "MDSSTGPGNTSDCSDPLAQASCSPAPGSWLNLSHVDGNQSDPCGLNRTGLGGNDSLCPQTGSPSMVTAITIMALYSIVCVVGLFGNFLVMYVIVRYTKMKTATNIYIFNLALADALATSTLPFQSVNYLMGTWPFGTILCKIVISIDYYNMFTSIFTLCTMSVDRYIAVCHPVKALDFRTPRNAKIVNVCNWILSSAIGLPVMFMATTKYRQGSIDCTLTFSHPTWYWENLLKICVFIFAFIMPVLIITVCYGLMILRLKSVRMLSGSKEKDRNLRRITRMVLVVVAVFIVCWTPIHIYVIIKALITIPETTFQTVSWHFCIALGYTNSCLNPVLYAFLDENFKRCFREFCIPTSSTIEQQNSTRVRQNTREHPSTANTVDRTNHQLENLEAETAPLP", "assay": "The binding affinity was measured using [3H]- DAGO against Opioid receptor mu 1 of rat brain"}, "[3]": {"biological_target": "T1, Delta-type opioid receptor", "assay": "The binding affinity was measured using [3H]-DIDII against Opioid receptor delta 1 of rat brain"}, "[4]": {"biological_target": "Kappa-type opioid receptor (Rattus norvegicus, UniProt P34975)", "sequence (P34975 whole entry)": "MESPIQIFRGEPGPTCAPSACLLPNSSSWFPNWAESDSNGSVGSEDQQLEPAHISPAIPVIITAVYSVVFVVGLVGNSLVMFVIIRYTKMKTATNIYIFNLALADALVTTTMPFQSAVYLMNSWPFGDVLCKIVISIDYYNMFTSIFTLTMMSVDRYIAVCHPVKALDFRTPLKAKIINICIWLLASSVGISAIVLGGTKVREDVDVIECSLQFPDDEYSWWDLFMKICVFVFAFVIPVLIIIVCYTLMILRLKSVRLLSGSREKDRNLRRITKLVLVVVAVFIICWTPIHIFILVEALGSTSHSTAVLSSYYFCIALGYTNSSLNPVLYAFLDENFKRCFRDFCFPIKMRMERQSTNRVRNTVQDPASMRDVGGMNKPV"}}, "data": [{"smiles": "CC[C@H](C)[C@H](NC(=O)[C@H](CC(=O)O)NC(=O)[C@H](Cc1ccccc1)NC(=O)[C@@H](C)NC(=O)[C@@H](N)Cc1ccc(O)cc1)C(=O)N[C@H](C(=O)NCC(N)=O)[C@@H](C)CC", "values": [{"measurement": "IC50", "setting": "Mus musculus", "result": 0.082, "unit": "nM"}, {"measurement": "IC50", "setting": "Cavia porcellus", "result": 4210, "unit": "nM"}, {"measurement": "Ki", "setting": "[1]", "result": 0.047, "unit": "nM"}, {"measurement": "Ki", "setting": "[2]", "result": 0.018, "unit": "nM"}, {"measurement": "Ki", "setting": "Mu-type opioid receptor", "result": 3220, "unit": "nM"}, {"measurement": "Ki", "setting": "[3]", "result": 0.056, "unit": "nM"}, {"measurement": "Ki", "setting": "[4]", "result": "> 10000", "unit": "nM"}]}, {"smiles": "CC(C)[C@H](NC(=O)[C@H](CC(=O)O)NC(=O)[C@H](Cc1ccccc1)NC(=O)[C@H](C)NC(=O)[C@@H](N)Cc1ccc(O)cc1)C(=O)N[C@H](C(=O)NCC(N)=O)C(C)C", "values": [{"measurement": "IC50", "setting": "Mus musculus", "result": 0.32, "unit": "nM"}, {"measurement": "IC50", "setting": "Cavia porcellus", "result": "> 3000", "unit": "nM"}]}, {"smiles": "CC[C@H](C)[C@H](NC(=O)[C@H](CCC(=O)O)NC(=O)[C@]1(NC(=O)[C@@H](C)NC(=O)[C@@H](N)Cc2ccc(O)cc2)CCc2ccccc2C1)C(=O)N[C@H](C(=O)NCC(N)=O)[C@@H](C)CC", "values": [{"measurement": "IC50", "setting": "Mus musculus", "result": 0.09, "unit": "nM"}, {"measurement": "IC50", "setting": "Cavia porcellus", "result": 19600, "unit": "nM"}, {"measurement": "Ki", "setting": "[1]", "result": 0.515, "unit": "nM"}, {"measurement": "Ki", "setting": "[2]", "result": 0.38, "unit": "nM"}, {"measurement": "Ki", "setting": "Mu-type opioid receptor", "result": 731, "unit": "nM"}, {"measurement": "Ki", "setting": "[3]", "result": 0.035, "unit": "nM"}, {"measurement": "Ki", "setting": "[4]", "result": "> 10000", "unit": "nM"}]}, {"smiles": "CC[C@H](C)[C@H](NC(=O)[C@H](CCC(=O)O)NC(=O)[C@H](Cc1ccccc1)NC(=O)[C@@H](C)NC(=O)[C@@H](N)Cc1ccc(O)cc1)C(=O)N[C@H](C(=O)NCC(N)=O)[C@@H](C)CC", "values": [{"measurement": "IC50", "setting": "Mus musculus", "result": 0.5, "unit": "nM"}, {"measurement": "IC50", "setting": "Cavia porcellus", "result": 67200, "unit": "nM"}, {"measurement": "Ki", "setting": "Mu-type opioid receptor", "result": 3190, "unit": "nM"}, {"measurement": "Ki", "setting": "[4]", "result": "> 10000", "unit": "nM"}]}]}
